Data set [1] in a line: Cytotoxicity against human L02 cells as inhibition of cell viability at 80 uM after 24 hrs by MTT assay. The format is cell-based. The note with it: for cytotoxicity at 24 h, 80 µM: L02 cells, read-out: INH. (Tetrazolium assays rely on reduction of a dye to a coloured formazan, in cell work by metabolically active cells.)
A short description of data set [2]: Cytotoxicity against human HEK293 cells as inhibition of cell viability at 80 uM after 24 hrs by MTT assay. The note with it: HEK293 cells, read-out: INH. It counts as cell-based.
The subject of data set [3] is PC-12. Put plainly: Neurorestorative activity against H2O2-induced oxidant injury in rat PC12 cells assessed as restorative rate at 40 uM measured after 48 hrs pretreated with 200 uM H2O2 for 1 hr by MTT assay. It counts as functional. The method in brief: (§1)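 PC12 cells at 1×10^4/well in DMEM with 10% FBS and 5% horse serum for 24 h. Exposed to 200 μM H₂O₂ for 1 h, washed twice with PBS, then compound (10, 20 or 40 μM) in DMEM for 48 h. MTT 0.5 mg/ml final for 4 h, DMSO solubilization, A570. Restoration rate from absorbance relative to injured control; mean ± S.D. of six independent experiments.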

The test system of data set [4] is PC-12. Nature of the data set: Neurorestorative activity against H2O2-induced oxidant injury in rat PC12 cells assessed as restorative rate at 20 uM measured after 48 hrs pretreated with 200 uM H2O2 for 1 hr by MTT assay. It counts as functional. The method in brief: as §1
For data set [5], the system named is PC-12. Put plainly: Neuroprotective activity against rat PC12 cells assessed as protection against corticosterone- induced lesion at 1.25 uM after 1 day by MTT assay. The format is functional. The method in brief: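 Low-differentiated PC12 cells at 1×10^4/well in DMEM with 5% heat-inactivated horse serum and 10% FBS for 24 h. Then 200 μM corticosterone plus compound at 1.25 μM for 1 day. MTT 0.5 mg/ml final for 4 h, formazan in DMSO, A570. Protection rate = (A_drug − A_corticosterone)/A_corticosterone ×100; mean ± S.D. of six independent experiments.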

Data set [6] has as its system PC-12. Nature of the data set: Neurorestorative activity against H2O2-induced oxidant injury in rat PC12 cells assessed as restorative rate at 10 uM measured after 48 hrs pretreated with 200 uM H2O2 for 1 hr by MTT assay. It counts as functional. The method in brief:
as §1

Data set [7] deals with Mus musculus. Nature of the data set: Antidepressant-like activity in C57 mouse assessed as reduction in immobility time at 32 mg/kg, ip administered from day 2 to 15 measured on 2nd and 15th day 30 mins after drug challenge by forced swim test. It counts as functional. Conditions: route intraperitoneal. Summed up:
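Male C57 mice (20–24 g), 10 per group. Day 1: 15 min pre-swim in a cylinder (20 cm diameter) with 15 cm water at 22–25 °C. Days 2–15: daily i.p. 32 mg/kg in 30% β-cyclodextrin. On days 2 and 15, a 6 min swim 30 min after dosing. Immobility (speed <20 mm/s) scored over the last 4 min from video. Mean ± S.D.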

Data set [8] has as its system PC-12. Put plainly: Neuroprotective activity against corticosterone- induced morphological change in rat PC12 cells assessed as decrease in cycloid shape at 1.25 uM after 24 hrs by inverted microscopic analysis. It counts as functional, cell-based. Summed up:
(§2)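 PC12 cells seeded at 1×10^6 cells/mL and grown 1 d. Exposed to corticosterone 0.2 mM with or without drug at 1.25 μM for 24 h. Photographed by inverted microscope in three random fields per group. Cells with shrunk axons and cycloid shape counted as injured, normal neuron-like cells counted separately, using computer-assisted image analysis.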

Data set [9] relates to PC-12. Put plainly: Neuroprotective activity against corticosterone- induced morphological change in rat PC12 cells assessed as decrease in shrunk axons at 1.25 uM after 24 hrs by inverted microscopic analysis. It counts as functional, cell-based. Summed up: as §2
The subject of data set [10] is Mus musculus. Nature of the data set: Toxicity in C57 mouse assessed as increase in spontaneous locomotor activity at 32 mg/kg, ip for 14 days by open field test. It counts as organism-based. Conditions: in vivo, 336 h. More on the design: dose 32 mg/kg, route intraperitoneal. The method in brief: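 Male C57 mice (20–24 g), 10 per group, 12 h light/dark cycle, food and water ad libitum. Dosed i.p. at 32 mg/kg daily for 14 days, then total distance travelled measured in an open field arena.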

For orientation: inhibition in vivo means the share of the control response that was lost under treatment.

Activity calls are given as the source filed them. The rule behind the calls is not given here.

On to `COc1ccc2cccc(CCNC(=O)C3CN(C(=O)c4ccccc4)C3)c2c1`, for which the cytotoxicity at 24 h, 80 µM in data set [1] worked out at 3.8%; in [2], 11.9%. In addition, the Activity with PC-12 [3] is on record as 4.6%; in the data set with PC-12 [4], 6.6%; in the data set with PC-12 [6], 2.9%. Besides, in the data set with PC-12 [5], the outcome was inactive.

Regarding `CC#C[C@]1(O)CC[C@H]2[C@@H]3CCC4=CC(=O)CCC4=C3[C@@H](c3ccc(N(C)C)cc3)C[C@@]21C` [MIFEPRISTONE], in the data set on PC-12 [5], the Activity was found to be 31.1%.

On to `COc1ccc2cccc(CCNC(=O)C3CN(C(=O)OCc4ccccc4)C3)c2c1`, for which the cytotoxicity at 24 h, 80 µM in data set [1] was found to be 12.1%; in data set [2], 1%. Moreover, the Activity worked out at 7.3% in the data set on PC-12 [3], 6.6% with PC-12 [4] and 3.2% in the data set with PC-12 [6]. For the same compound, the outcome with PC-12 [5] was inactive.

Consider `COc1ccc2cccc(CCNC(=O)C3CN(C(C)=O)C3)c2c1`, for which the cytotoxicity at 24 h, 80 µM came out at 2.3% in [1] and 6.2% in data set [2]. The values for the Activity in the data set on PC-12 [3] and with PC-12 [4] were 1% and 0.6%, respectively. The result in the data set with PC-12 [5] and with PC-12 [6] was inactive.

Turning to `COc1ccc2cccc(CCNC(=O)C3CN(C(=O)c4ccc(Cl)cc4)C3)c2c1`, the inhibition in vivo at 32 mg/kg in the data set with Mus musculus [7] amounted to 49.1%. For the same compound, the cytotoxicity at 24 h, 80 µM was determined as 5.9% in data set [1] and 11.8% in data set [2]. Further, the Activity in the data set with PC-12 [3] came to 4.7%; in the data set on PC-12 [5], 39.2%; in the data set with PC-12 [6], 0.3%. Moreover, the outcome with PC-12 [4] was inactive. Moreover, the inhibition result in the data set with PC-12 [8] and in the data set with PC-12 [9] was “Active” throughout.

For `COc1ccc(C(=O)N2CC(C(=O)NCCc3cccc4ccc(OC)cc34)C2)cc1`, the values for the cytotoxicity at 24 h, 80 µM in data set [1] and in [2] were 7.8% and 8.9%, respectively. The outcome in the data set on PC-12 [3], in the data set on PC-12 [4], in the data set with PC-12 [5] and in the data set on PC-12 [6] was inactive.

In the case of `COc1ccc2cccc(CCNC(=O)C3CN(C(=O)c4ccncc4Cl)C3)c2c1`, the cytotoxicity at 24 h, 80 µM in data set [1] is 4.8%; in data set [2], 17.3%. The Activity in the data set with PC-12 [3] came to 2.1%. Besides, the result in the data set on PC-12 [4], in the data set on PC-12 [5] and in the data set on PC-12 [6] was inactive.

Turning to `COc1ccc2cccc(CCNC(=O)C3CN(S(=O)(=O)c4ccc(Cl)cc4)C3)c2c1`, the results for the cytotoxicity at 24 h, 80 µM in data set [1] and in data set [2] were 33.6% and 21.5%, respectively. Further, the Activity in the data set on PC-12 [3] worked out at 6.8%; with PC-12 [4] it was 4.5%; in the data set on PC-12 [5] it was 25.3%; with PC-12 [6] it was 4.6%.

Turning to `COc1ccc2cccc(CCNC(=O)C3CN(C(=O)c4ccc(C(F)(F)F)cc4)C3)c2c1`, the cytotoxicity at 24 h, 80 µM in [1] is 7.9%; in data set [2], 24.6%. Moreover, the result in the data set on PC-12 [3], in the data set on PC-12 [4] and in the data set on PC-12 [6] was inactive. Besides, in the data set with PC-12 [5], the Activity amounted to 14.6%.

In the case of `COc1ccc(OC)c(C(=O)N2CC(C(=O)NCCc3cccc4ccc(OC)cc34)C2)c1`, the cytotoxicity at 24 h, 80 µM in data set [1] is 1.3%; in data set [2] it was 33.4%. Also, the outcome with PC-12 [3], in the data set on PC-12 [4] and in the data set with PC-12 [6] was inactive. In the data set with PC-12 [5], the Activity is recorded as 22.3%.

Consider `COc1ccc2cccc(CCNC(=O)C3CN(C(=O)c4ccco4)C3)c2c1`, for which the inhibition in vivo at 32 mg/kg in the data set with Mus musculus [7] came to 36.2%. Further, the cytotoxicity at 24 h, 80 µM in [1] turned out to be 3.2%; in data set [2], 26.4%. Further, the result in the data set with PC-12 [3], in the data set on PC-12 [4] and in the data set with PC-12 [6] was inactive. The Activity with PC-12 [5] is listed as 38.8%.

Consider `COc1ccc2cccc(CCNC(=O)C3CN(C(=O)c4ccc(C#N)cc4)C3)c2c1`, for which the cytotoxicity at 24 h, 80 µM is 1% in data set [1] and 17.5% in [2]. Besides, the outcome in the data set on PC-12 [3], in the data set on PC-12 [4] and in the data set on PC-12 [6] was inactive. Further, the Activity in the data set on PC-12 [5] is 25.8%.

Regarding `COc1ccc2cccc(CCNC(=O)C3CN(C(=O)c4ccccn4)C3)c2c1`, the cytotoxicity at 24 h, 80 µM in [1] was 11.2%; in data set [2] it was 31.8%. Moreover, the outcome in the data set on PC-12 [3], in the data set with PC-12 [4] and with PC-12 [5] was inactive. Further, the Activity in the data set with PC-12 [6] came to 0.7%.

As to `CNCCC(Oc1ccc(C(F)(F)F)cc1)c1ccccc1` (stereo unspecified) [FLUOXETINE], the inhibition in vivo at 32 mg/kg in the data set with Mus musculus [7] amounted to 50.7%. Further, the Activity amounted to 66.4% in the data set on Mus musculus [10], 19.7% in the data set on PC-12 [5] and 2.8% with PC-12 [6]. For the same compound, the result in the data set with PC-12 [3] and in the data set on PC-12 [4] was inactive.

Take `COc1ccc2cccc(CCNC(=O)C3CN(S(C)(=O)=O)C3)c2c1`: the cytotoxicity at 24 h, 80 µM in [1] turned out to be 4.4%; in [2] it was 8.5%. Moreover, the Activity in the data set with PC-12 [3] is 3.7%; in the data set with PC-12 [5] it was 1.4%; with PC-12 [6], 0.9%. Also, in the data set on PC-12 [4], the outcome was inactive.

Turning to `CCC(=O)N1CC(C(=O)NCCc2cccc3ccc(OC)cc23)C1`, the cytotoxicity at 24 h, 80 µM was determined as 2.9% in [1] and 11.2% in data set [2]. For the same compound, the Activity in the data set with PC-12 [3] came to 7.5%. Also, the result in the data set on PC-12 [4], in the data set with PC-12 [5] and in the data set on PC-12 [6] was inactive.

For the compound `COc1ccc2cccc(CCNC(C)=O)c2c1` [AGOMELATINE], the inhibition in vivo at 32 mg/kg in the data set with Mus musculus [7] is 8.4%. Moreover, the Activity in the data set with Mus musculus [10] is 85.3%; with PC-12 [4] it was 2.7%; in the data set with PC-12 [5], 26.2%. Besides, the outcome with PC-12 [3] and in the data set on PC-12 [6] was inactive.

With `COc1ccc2cccc(CCNC(=O)C3CN(C(=O)c4cc([N+](=O)[O-])cc([N+](=O)[O-])c4)C3)c2c1`, the cytotoxicity at 24 h, 80 µM was 15.8% in [1] and 11.1% in [2]. The result in the data set on PC-12 [3], with PC-12 [5] and in the data set with PC-12 [6] was inactive. Moreover, the Activity in the data set with PC-12 [4] is listed as 1.7%.

As for `COc1ccc2cccc(CCNC(=O)C3CN(S(=O)(=O)N(C)C)C3)c2c1`, the values for the cytotoxicity at 24 h, 80 µM in [1] and in [2] were 7.4% and 4.6%, respectively. For the same compound, the outcome in the data set on PC-12 [3], with PC-12 [5] and in the data set with PC-12 [6] was inactive. The Activity with PC-12 [4] was determined as 2.1%.

As for `COc1ccc2cccc(CCNC(=O)C3CN(S(=O)(=O)c4ccc(C)cc4)C3)c2c1`, the cytotoxicity at 24 h, 80 µM turned out to be 2.7% in data set [1] and 3.6% in data set [2]. Further, the outcome in the data set with PC-12 [3], with PC-12 [4], in the data set on PC-12 [5] and with PC-12 [6] was inactive.

In the case of `COc1cc(OC)cc(C(=O)N2CC(C(=O)NCCc3cccc4ccc(OC)cc34)C2)c1`, the cytotoxicity at 24 h, 80 µM in data set [1] and in [2] was 13.1% in each case. In addition, the outcome in the data set on PC-12 [3], with PC-12 [5] and in the data set with PC-12 [6] was inactive. Further, in the data set with PC-12 [4], the Activity came to 2.1%.

As for `COc1ccc2cccc(CCNC(=O)C3CN(C(=O)N(C)C)C3)c2c1`, the Activity result in data set [1] (l02, 24 h, 80 µM) is listed as “Non-toxic”; in the data set with PC-12 [3], 4.3%; with PC-12 [4], 1.2%. In addition, the cytotoxicity at 24 h, 80 µM in [2] came out at 2.5%. Further, the result in the data set on PC-12 [5] and in the data set on PC-12 [6] was inactive.

The values are drawn from ChEMBL document CHEMBL3286239, “Synthesis and biological evaluation of novel naphthalene compounds as potential antidepressant agents” (Eur J Med Chem, 2014).
